Source: ChEMBL document CHEMBL1148073, “Cytotoxic diterpenoids from Isodon megathyrsus” (1994)
In brackets after ≈: the same amount, converted by molar mass. Activity calls are given as the source filed them. No cut-off for these calls is given here.

How the values were obtained:
Lu1 = assay: Cytotoxicity against human Lu1 cells after 3 days by SRB assay; format: functional; details: Lu1, 72 h, read-out: ED50 (the source's name)
KB = assay: Cytotoxicity against human KB cells after 3 days by SRB assay; format: functional; details: 72 h, read-out: ED50 (the source's name)
[1] = Cytotoxicity against human KBVIN cells in presence of 1 ug/ml vinblastine after 3 days by SRB assay; format: functional; details: 72 h, read-out: ED50 (the source's name)
[2] = Cytotoxicity against human KBVIN cells after 3 days by SRB assay; format: functional; details: 72 h, read-out: ED50 (the source's name)
LNCaP = assay: Cytotoxicity against human LNCAP cells after 3 days by SRB assay; format: functional; details: 72 h, read-out: ED50 (the source's name)
ZR-75-1 = assay: Cytotoxicity against human ZR-75-1 cells after 3 days by SRB assay; format: functional; details: ZR-75-1, 72 h, read-out: ED50 (the source's name)
ASK = assay: Cytotoxicity against human ASK cells after 3 days by SRB assay; format: functional, cell-based
Procedure, shortened: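 ASK cell line: human astrocytoma.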

Plasmodium falciparum = assay: Antimalarial activity against Plasmodium falciparum by [3H]hypoxanthine uptake; format: functional, organism-based
[3] = molecular target: Human immunodeficiency virus type 1 reverse transcriptase (Human immunodeficiency virus 1) (UniProt Q72547); assay: Inhibition of HIV1 reverse transcriptase

| SMILES | EC50 (Lu1) [µg/mL] | EC50 (KB) [µg/mL] | EC50 [1] [µg/mL] | EC50 [2] [µg/mL] | EC50 (LNCaP) [µg/mL] | EC50 (ZR-75-1) [µg/mL] | ED50 (ASK) | Activity (Plasmodium falciparum) | Activity [3] |
| --- | --- | --- | --- | --- | --- | --- | --- | --- | --- |
| COc1cc2c(c(OC)c1OC)-c1ccc(OC)c(=O)cc1[C@@H](NC(C)=O)CC2 [COLCHICINE] | 0.2 (≈ 0.501 µM) | 0.2 (≈ 0.501 µM) | 0.6 | 3.5 (≈ 8.76 µM) | 0.06 (≈ 0.15 µM) | 0.1 (≈ 0.25 µM) | Active | – | – |
| Cc1c2ccncc2c(C)c2c1[nH]c1ccccc12 [ELLIPTECINE] | 0.2 (≈ 0.812 µM) | 0.04 (≈ 0.162 µM) | 0.2 | 0.3 (≈ 1.22 µM) | 0.8 (≈ 3.25 µM) | 0.9 (≈ 3.65 µM) | inactive | – | – |
| C=C1C(=O)[C@]23[C@H](O)[C@H]1CC[C@H]2[C@@]12CO[C@@]3(O)C[C@@H]1C(C)(C)CC[C@@H]2O [MEGATHYRIN A] | 3.4 (≈ 9.76 µM) | 1.1 (≈ 3.16 µM) | 8.9 | 19.1 (≈ 54.8 µM) | 1.8 (≈ 5.17 µM) | 1.8 (≈ 5.17 µM) | inactive | inactive | inactive |
| C=C1C(=O)[C@]23[C@H](O)[C@H]1CC[C@H]2[C@@]12CO[C@@]3(O)C[C@@H]1C(C)(C)CC[C@@H]2OC(C)=O [RABDOCOETSIN B] | 0.5 (≈ 1.28 µM) | 0.3 (≈ 0.768 µM) | 7.2 | > 20 | 0.6 (≈ 1.54 µM) | 0.8 (≈ 2.05 µM) | inactive | inactive | inactive |
| C=C1C(=O)[C@]23C[C@H]1C[C@H](O)[C@H]2[C@@]12CO[C@@]3(O)C[C@@H]1C(C)(C)CC[C@@H]2O [RABDOCOETSIN C] | 0.4 (≈ 1.15 µM) | 0.6 (≈ 1.72 µM) | > 20 | > 20 | 0.7 (≈ 2.01 µM) | 1 (≈ 2.87 µM) | inactive | inactive | inactive |
| C=C1C(=O)[C@]23C[C@H]1C[C@H](OC(C)=O)[C@H]2[C@@]12CO[C@@]3(O)C[C@@H]1C(C)(C)CC[C@@H]2O [RABDOCOETSIN D] | 0.9 (≈ 2.3 µM) | 0.5 (≈ 1.28 µM) | 12.1 | 9.5 (≈ 24.3 µM) | 0.8 (≈ 2.05 µM) | 0.8 (≈ 2.05 µM) | inactive | inactive | inactive |
